# Only some compounds are listed: those with a hit (about 1.6% of all), similar ones and a draw of the others.
# PG9 binder = binders of HIV-1 gp120 antibody PG9, primary screen, biochemical, TR-FRET; HIV-1 gp120 / PG9 antibody interaction; TR-FRET gp120-PG9 antibody binding; inhibition, % at 6.7 µM; 0.43% of 360,000 active; AID 624416, 2012; in the data active means inhibition above about 8.5%
# VLA-4 inh = inhibition in human VLA-4 binding assay, primary screen, VLA-4 allosteric modulator project, MLPCN library, flow cytometry, VLA-4 expressing cells; ligand binding flow cytometry; inhibition, % (about 7 µM as worked out from the volumes in the protocol); AID 2557, 2010; 0.2% of 330,000 active; in the data active means inhibition above about 50%
# Target sequence (P13612 whole entry, looked up): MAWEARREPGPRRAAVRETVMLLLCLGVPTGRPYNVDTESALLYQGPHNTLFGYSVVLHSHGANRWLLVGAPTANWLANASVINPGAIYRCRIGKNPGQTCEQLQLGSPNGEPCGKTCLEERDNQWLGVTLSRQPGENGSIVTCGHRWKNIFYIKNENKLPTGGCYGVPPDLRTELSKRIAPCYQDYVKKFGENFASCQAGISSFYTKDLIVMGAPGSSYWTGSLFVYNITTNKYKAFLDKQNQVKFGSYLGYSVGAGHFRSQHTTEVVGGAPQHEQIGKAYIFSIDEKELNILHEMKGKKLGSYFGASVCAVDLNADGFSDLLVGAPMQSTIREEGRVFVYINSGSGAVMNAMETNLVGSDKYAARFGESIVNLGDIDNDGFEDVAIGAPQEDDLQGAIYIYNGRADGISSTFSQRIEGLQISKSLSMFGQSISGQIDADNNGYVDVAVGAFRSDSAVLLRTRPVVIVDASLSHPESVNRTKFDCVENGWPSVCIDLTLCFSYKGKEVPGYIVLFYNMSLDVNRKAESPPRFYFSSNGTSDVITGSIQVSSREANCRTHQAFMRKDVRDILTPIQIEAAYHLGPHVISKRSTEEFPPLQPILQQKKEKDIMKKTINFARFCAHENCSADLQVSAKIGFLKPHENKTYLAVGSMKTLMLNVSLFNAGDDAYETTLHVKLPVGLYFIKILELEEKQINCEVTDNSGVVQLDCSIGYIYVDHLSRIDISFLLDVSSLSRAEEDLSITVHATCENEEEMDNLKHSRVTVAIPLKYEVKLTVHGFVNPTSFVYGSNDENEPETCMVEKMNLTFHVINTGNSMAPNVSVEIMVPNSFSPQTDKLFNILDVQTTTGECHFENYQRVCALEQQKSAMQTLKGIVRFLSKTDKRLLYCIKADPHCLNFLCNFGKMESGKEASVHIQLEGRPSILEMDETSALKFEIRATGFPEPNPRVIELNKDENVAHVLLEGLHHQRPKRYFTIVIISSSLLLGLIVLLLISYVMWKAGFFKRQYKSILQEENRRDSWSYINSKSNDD
# Rev-erbA mod = modulators of Rev-erb alpha DNA binding, primary screen, biochemical, FITC-DNA, fluorescence polarization, uHTS | activity, % at 10 µM | Nuclear receptor subfamily 1 group D member 1 (Homo sapiens), P20393 | Rev-erbα–FITC-DNA binding, 90 min | 0.79% of 370,000 active | AID 1259318, 2017;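 active means activity above about 14%, limit read from the data; passing the limit was not always enough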;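 further: 0% = DMSO wells with 35 nM protein and 100% = DMSO wells with 750 nM protein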
# NR2E3 ag-1 = NR2E3 agonists in two-hybrid cells, primary screen, cell-based, luminescence, CHO-S, Gal4-NCOR/VP16-NR2E3 | luciferase | inhibition of corepressor binding, % at 3.98 µM | 0.35% of 360,000 active;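 active means inhibition above the mean of all tested compounds plus 3 SD, cut at about 70% in these data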;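 further: 0% = DMSO with NR2E3 transfected cells and 100% = cells lacking NR2E3 construct; higher means lower luciferase signal from less NR2E3 corepressor binding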
# NR2E3 ag-2 = inhibitors of NR2E3-RetCOR corepressor binding, primary screen, NR2E3 agonist project, biochemical, TR-FRET, GST-NR2E3, biotin-RetCOR; Photoreceptor-specific nuclear receptor (Homo sapiens), Q9Y5X4; 1536-well; inhibition of corepressor binding, % at 4.78 µM; 0.12% of 320,000 active; AID 2300, 2010;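 active means percent inhibition above the cutoff of mean plus 3 SD of all tested compounds, set per screening campaign, cut at about 20% in these data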;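 further: 0% = DMSO wells and 100% = biotin wells as full block of FRET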
#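 Format: 1536-well format; test system: GST-NR2E3 and biotin-RetCOR proteins; read-out basis: percent inhibition of TR-FRET ratio; timing: 5 h incubation at 4 °C; detection: time-resolved FRET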
# Rev-erbA confirm = modulators of Rev-erb alpha DNA binding, confirmation, biochemical, FITC-DNA, fluorescence polarization, single point. shares compounds with Rev-erbA mod. 90 min. activation, % at 25 µM. 61% of 3,000 active;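 active means activation at or above a set limit, or at least 3 SD above the negative control mean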;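 further: 0% = 35 nM protein with DMSO and 100% = 750 nM protein high control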
# RORg DNA counter = modulation of RORgamma DNA binding, dose response, counter-screen for Rev-erb alpha modulator project, biochemical, fluorescence polarization, FITC-DNA. shares compounds with Rev-erbA mod. purified RORgamma protein-FITC-DNA binding. IC50, µM. 8% of 910 active;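 active means Compounds whose fitted half-maximal concentration for disrupting protein-DNA binding is below 10 micromolar; the record names Rev-erb in its text, so the target is in doubt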
# The depositor's hits bear a star; i = inactive; x = not tested or not shown.
SMILES,PG9 binder,VLA-4 inh,Rev-erbA mod,NR2E3 ag-1,NR2E3 ag-2,Rev-erbA confirm,others
CCOc1ccccc1CNC(=O)Cn1c(=O)oc2ccccc21,0,26,2,-14,0,x,
CCN1C(=O)/C(=C\N2CCN(c3ccc(F)cc3)CC2)SC1=S,4,-7,213*,-16,2,251*,RORg DNA counter=i
COc1ccc(-c2cc(C(=O)c3c(N)n(C)c(=O)n(C)c3=O)c3ccccc3n2)cc1,-3,-18,5,-84,-2,x,
CCCNC(=O)c1c(NC(=O)C2COc3ccccc3O2)sc2c1CCCC2 (stereo not drawn),0,-9,49*,-26,-3,4,
OC(c1ccccc1)c1nc(-c2ccc(F)c(Cl)c2)cs1 (stereo not drawn),0,x,16*,-29,x,-1,
COc1ccc(-c2cc3c(=O)n(CC(=O)Nc4ccc(C(C)=O)cc4)ncn3n2)cc1,-2,-5,34*,-20,0,41*,RORg DNA counter=>40
CCOc1ccc(NS(=O)(=O)c2cc(OC)ccc2OC)cc1,-2,-4,-5,-1,1,x,
COc1ccc(OC)c(C2C(C(=O)c3ccc(C)o3)=C(O)C(=O)N2c2cc(C)on2)c1 (stereo not drawn),2,11,-4,-8,4,x,
CC(=O)Nc1ccc(NC(=O)C(C)OC(=O)CCCOc2ccc(Cl)cc2C)cc1 (stereo not drawn),-4,3,-6,-18,-3,x,
CC(=O)Nc1ccc(S(=O)(=O)N2CCN(Cc3nc4sc(C)c(C)c4c(=O)[nH]3)CC2)cc1,3,-5,31*,-12,-2,16,
CC(=O)OC12CCCN(C1)/C(=C/c1cccnc1)C2 (stereo not drawn),x,x,1,x,x,x,
COc1ccc(C(=O)C2CCN(c3ncnc4sccc34)CC2)cc1,x,x,0,x,x,x,
O=C(NCCc1ccc(Cl)cc1)c1ccc2nccnc2c1,-1,-13,14*,-134,-2,5,
COc1ccc(-c2cc3ccccc3oc2=O)cc1,0,-1,-3,-133,0,x,
COc1ccc(NC(=S)Nc2cc(C)cc(C)n2)cc1OC,-2,10,22*,-7,2,0,
Cc1onc(-c2c(F)cccc2Cl)c1C(=O)Nc1sc2c(c1C#N)CCC(C(C)(C)C)C2 (stereo not drawn),-2,-3,27*,12,2,20*,
N#C/C(=N\Nc1ccc([N+](=O)[O-])cc1)C(=N)N1CCOCC1,-3,-6,2,-80,-3,x,
COc1ccc(/C=N/N(C)c2cc(=O)n(C)c(=O)[nH]2)cc1OC,0,17,1,-37,0,x,
Cc1ccc(NC(=O)C(Nc2ccccc2)c2ccccc2)cc1 (stereo not drawn),-2,-9,-7,-10,-5,x,
O=c1[nH]c(=S)c2[nH]c(=S)n(-c3ccccc3)c2[nH]1,-3,x,15*,-12,x,0,
Cc1nc(SCC(=O)NCc2ccccc2)c2oc3ccccc3c2n1,4,-1,44*,12,2,189*,RORg DNA counter=>40
COc1ccc2cc(CCN3C(=O)c4ccccc4C3=O)c(=O)[nH]c2c1,1,-20,28*,-3,2,20*,
CCOC(=O)c1sc2nc(C)nc(NCc3ccccc3OC)c2c1C,0,-5,13,-6,-1,x,
Cc1cccc(-c2nc(CN3CCCC(C(=O)NC4CCCC4)C3)c(C)o2)c1 (stereo not drawn),0,-1,3,17,5,x,
Cc1ccc(-c2noc(-c3cc4ccccc4oc3=O)n2)cc1,0,11,33*,-38,2,18*,
SMILES,PG9 binder,VLA-4 inh,Rev-erbA mod,NR2E3 ag-1,NR2E3 ag-2,Rev-erbA confirm,others
Cc1ccc(CNC(=O)c2nnn(CC(=O)Nc3cccc(C)c3C)c2N)cc1,-1,11,27*,18,-2,22*,
Cn1cc(CN2CCC(n3nccc3NC(=O)CCOc3ccccc3)CC2)cn1,1,-108,2,15,2,x,
O=C(Cn1cc(C(F)(F)F)cc(Cl)c1=O)NCc1ccc(Cl)cc1Cl,4,7,39*,-27,3,56*,RORg DNA counter=>40
COc1ccccc1N1CCN(S(=O)(=O)c2ccc(-c3cnc(C4CC4)o3)cc2)CC1,0,15,1,6,4,x,
C=CC[C@@H](Cc1ccc(F)cc1)C(=O)OC[C@@H]1CCCN1C(=O)[C@H](CC=C)CC(=O)NCCO,-1,-1,0,-4,x,x,
COc1ccc(S(=O)Cc2ccc(C(=O)N3CCN(C(=O)c4ccco4)CC3)o2)cc1 (stereo not drawn),-1,17,3,-13,1,x,
COc1ccc(-c2cc(-c3cccs3)c(C#N)c(SCC(=O)NCc3ccccc3OC)n2)cc1,2,9,46*,-2,1,26*,
CCc1ccc([C@@H]2CC=C(C(=O)O)[C@H](c3ccccc3)N2S(=O)(=O)c2ccc(C)cc2)cc1,1,9,-5,-9,2,x,
CCOC(=O)[C@](C)(N)Cc1ccc(O)c(O)c1,x,x,-4,x,x,x,
CCOC(=O)c1cc(-c2ccccc2)sc1NC(=O)CN1C(=O)NC(CC)(c2ccccc2)C1=O (stereo not drawn),7,-6,47*,-18,4,31*,
CN(C)c1ccc(-c2nnn(CC(=O)NCc3ccc4c(c3)OCO4)n2)cc1,7,11,15*,-47,6,7,
Cc1cc(C(=O)Nn2c(-c3ccncc3)nc3ccccc3c2=O)ccc1[N+](=O)[O-],-2,-1,3,3,4,x,
O=C(COc1ccc(Cl)cc1)Nc1cccc(-c2ccc(N3CCOCC3)nn2)c1,5,26,20*,-83,1,12,
Cc1ccc(-c2nn3c(C)nnc3s2)cc1NC(=O)c1ccc(-c2ccc(Cl)cc2Cl)o1,1,-1,124*,-18,-3,186*,RORg DNA counter=i
CCOc1ccc(CNC(=O)C2CCN(c3nnc(C)c4c(C)n(-c5ccc(C)cc5)nc34)CC2)cc1,2,-5,33*,-10,-136,34*,RORg DNA counter=>40
CCC[C@H]1[C@@H](OC(=O)N2CCN(c3ccccc3)CC2)CC[C@@]23CCCN2C(=O)CCC[C@@H]13,x,x,4,x,x,x,
COc1ccc(/C=C2\SC(=O)N(CC(=O)Nc3cccnc3)C2=O)cc1OC,-3,-8,8,3,-2,x,
COc1ccccc1C(=O)N1CCCC(c2nc(-c3cccs3)no2)C1 (stereo not drawn),x,x,-2,x,x,x,
CCOc1ccc(-c2nc(S(=O)(=O)c3ccccc3)c(NC)o2)cc1,-2,1,47*,-20,1,12,
CCCCCN(C(=O)Cc1c(C)n(CCCCC)c2ccccc12)c1ccc(Oc2cccnc2)c(C)c1,-2,x,3,x,x,x,

# Screens: PubChem BioAssay, several laboratories
